According to PMC7740640 (Xenobiotica; the fate of foreign compounds in biological …, 2020):
Where “and” joins values, the source holds several entries; their conditions need not be identical. Equal entries are not always repeated.

Tests used:
Type in all cases: in vitro ADME
CYP2B6 = target: T1, CYP2B6 (Homo sapiens, UniProt P20813); assay: Formation of C151 from C152; conditions: SS(2B6)
T1 sequence (P20813 1-491): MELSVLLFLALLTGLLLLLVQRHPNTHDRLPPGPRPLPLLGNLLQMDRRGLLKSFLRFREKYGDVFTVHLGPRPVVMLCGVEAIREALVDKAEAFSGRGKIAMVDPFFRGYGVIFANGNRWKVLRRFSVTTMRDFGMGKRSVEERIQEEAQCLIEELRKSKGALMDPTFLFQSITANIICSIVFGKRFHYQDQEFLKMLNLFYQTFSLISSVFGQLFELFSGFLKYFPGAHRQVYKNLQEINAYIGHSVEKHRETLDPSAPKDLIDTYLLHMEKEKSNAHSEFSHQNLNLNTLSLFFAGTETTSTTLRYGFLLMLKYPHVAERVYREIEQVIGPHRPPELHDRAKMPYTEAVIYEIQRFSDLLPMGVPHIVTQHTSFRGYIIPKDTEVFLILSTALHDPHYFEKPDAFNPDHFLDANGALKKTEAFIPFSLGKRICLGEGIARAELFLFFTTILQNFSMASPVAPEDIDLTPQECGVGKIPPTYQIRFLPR
In short: (§1)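 Probes hold 5–20 pmol P450 in 0.1 M Na-HEPES pH 7.4 with 60 mM KCl. C152 added from 0.5 or 4 mM acetone stock; reaction started with 500 μM NADPH (final), run 5 min at 30 °C with shaking. Quenched with isopropanol containing phenacetin internal standard, then centrifuged. C151 quantified by reverse-phase LC with ESI-positive MRM MS/MS (m/z 230.16→157.2). Michaelis–Menten or Hill fit; normalized per P450 (Supersomes) or CPR (HLM).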

[1] = test system: human liver microsomes (HLM); assay: Formation of C151 from C152
In short: as §1

CYP1A2 = target: T2, CYP1A2 (Homo sapiens, UniProt P05177); assay: Formation of C151 from C152; conditions: SS(1A2)
T2 sequence (P05177 2-516 limits assumed): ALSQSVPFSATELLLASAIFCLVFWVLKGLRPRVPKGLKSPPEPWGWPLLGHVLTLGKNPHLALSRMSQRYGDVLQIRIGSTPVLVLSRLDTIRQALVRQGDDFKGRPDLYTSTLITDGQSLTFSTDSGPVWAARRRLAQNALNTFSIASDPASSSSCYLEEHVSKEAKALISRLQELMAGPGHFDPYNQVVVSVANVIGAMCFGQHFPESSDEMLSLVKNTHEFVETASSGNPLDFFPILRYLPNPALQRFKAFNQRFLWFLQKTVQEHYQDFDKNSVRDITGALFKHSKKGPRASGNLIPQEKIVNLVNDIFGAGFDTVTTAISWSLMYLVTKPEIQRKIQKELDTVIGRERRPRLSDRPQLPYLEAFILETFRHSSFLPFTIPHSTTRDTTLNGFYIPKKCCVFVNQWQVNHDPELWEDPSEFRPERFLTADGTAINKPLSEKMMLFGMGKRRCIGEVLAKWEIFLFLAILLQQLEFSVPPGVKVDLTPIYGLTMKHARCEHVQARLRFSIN
In short: as §1

CYP2C19 = CYP2C19 (Homo sapiens, UniProt P33261); assay: C152 metabolism; conditions: for Specific rate: CYP2C19
Sequence of CYP2C19 (P33261 whole entry): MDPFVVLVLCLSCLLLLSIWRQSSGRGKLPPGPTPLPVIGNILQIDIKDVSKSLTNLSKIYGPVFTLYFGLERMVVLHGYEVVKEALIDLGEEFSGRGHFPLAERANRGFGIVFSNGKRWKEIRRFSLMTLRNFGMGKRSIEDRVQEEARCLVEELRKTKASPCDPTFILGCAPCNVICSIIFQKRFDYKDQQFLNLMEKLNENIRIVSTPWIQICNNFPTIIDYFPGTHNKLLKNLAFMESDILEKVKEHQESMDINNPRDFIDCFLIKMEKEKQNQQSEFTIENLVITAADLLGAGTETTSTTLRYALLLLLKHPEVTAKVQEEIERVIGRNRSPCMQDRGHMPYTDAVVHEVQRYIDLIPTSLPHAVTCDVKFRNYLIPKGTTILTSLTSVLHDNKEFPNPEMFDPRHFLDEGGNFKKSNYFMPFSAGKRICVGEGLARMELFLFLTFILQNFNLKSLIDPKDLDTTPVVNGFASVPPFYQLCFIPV
In short: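 Human P450s in Supersomes that co-express human CPR and cytochrome b5. Reaction in 0.1 M Na-HEPES pH 7.4 with 60 mM KCl, stirred at 30 °C. C152 0.1–30 μM added from acetone stock; 200 μM NADPH starts it. Fluorescence rise read at 500 nm (isosbestic, mono-demethylation step). Rate is the linear slope over 3–5 min, scaled by the C151–C152 fluorescence difference. Michaelis–Menten or Hill fit, Vmax per P450, 2–6 runs; rate at 30 μM computed from fit.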

[2] = C151 formed over total C152 metabolized
[3] = mol C151 formed per mol P450 per min
[4] = read-out: KM or S50 (Formation of C151, LC-MS), Michaelis-Menten fit

CN(C)c1ccc2c(C(F)(F)F)cc(=O)oc2c1 [C152, 7-Dimethylamino-4-trifluromethylcoumarin]
Fraction of C151 formed, LC-MS (CYP2B6; [2]): 4% and 4.0±0.8%
Vmax (Formation of C151, LC-MS) (CYP2B6; [3]): 1.8 ± 0.4 min⁻¹
Km (CYP2B6; [4]): 1 ± 0.4 µM
Vmax (Formation of C151, LC-MS) ([1]; mol C151 formed, normalized per CPR): 1.3 ± 0.2 min⁻¹
Km [1, 4]: 3 ± 0.5 µM
Fraction of C151 formed, LC-MS (CYP1A2; [2]): 20% and 20±2%
Vmax (Formation of C151, LC-MS) (CYP1A2; [3]): 0.98 ± 0.12 min⁻¹
Km (CYP1A2; [4]): 1.7 ± 0.6 µM
Specific rate (CYP2C19; at 30 μM C152, calculated from fit parameters): 6.5 min⁻¹
Specific rate (CYP2C19; at saturation (Vmax in Supersomes)): 7.8 min⁻¹
Vmax (C152 metabolism, fluorimetric assay) (CYP2C19; SS(2C19), mol C152 per mol P450 per min): 7.8 ± 3.4 min⁻¹
Fraction of C151 formed, Fluorimetry (CYP2C19; SS(2C19), scanning fluorimetry with PCA): 3.2±2.4%
Km (CYP2C19; read-out: KM or S50 (C152 metabolism, fluorimetric assay), SS(2C19), Michaelis-Menten fit, 30 °C, pH 7.4): 5.7 ± 1.1 µM
